According to PMC6467801 (Journal of medicinal chemistry, 2018):

Tests used:
full length SHP2 = biological target: T1, full length SHP2 (Homo sapiens, UniProt Q06124); experiment: In vitro phosphatase activity assay, phospho-peptide substrate, Malachite Green; format: biochemical; conditions: for inhibition of SHP2 phosphatase activity (qualitative): phospho-peptide substrate
T1 sequence (Q06124 1-593): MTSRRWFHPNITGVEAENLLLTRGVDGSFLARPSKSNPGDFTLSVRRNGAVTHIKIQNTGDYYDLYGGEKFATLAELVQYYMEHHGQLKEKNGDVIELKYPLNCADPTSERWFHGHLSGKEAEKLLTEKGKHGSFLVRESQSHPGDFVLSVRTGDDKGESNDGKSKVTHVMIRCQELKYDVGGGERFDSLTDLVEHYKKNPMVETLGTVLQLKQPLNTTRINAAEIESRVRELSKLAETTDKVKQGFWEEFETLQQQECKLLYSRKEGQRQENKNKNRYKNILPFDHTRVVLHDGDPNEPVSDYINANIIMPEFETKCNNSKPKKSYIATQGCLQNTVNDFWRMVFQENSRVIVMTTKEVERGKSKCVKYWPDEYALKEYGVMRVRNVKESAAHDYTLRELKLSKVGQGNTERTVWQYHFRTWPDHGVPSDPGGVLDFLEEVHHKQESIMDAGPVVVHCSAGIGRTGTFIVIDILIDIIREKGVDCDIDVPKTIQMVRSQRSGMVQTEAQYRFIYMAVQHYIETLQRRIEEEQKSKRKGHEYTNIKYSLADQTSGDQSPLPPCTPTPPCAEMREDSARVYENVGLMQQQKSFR
Procedure, shortened: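 Purified full-length SHP2 (0.1 μg) was preincubated with test compound for 30 min at room temperature in 25 mM Tris-HCl pH 7.4, 50 mM NaCl, 5 mM DTT, 2.5 mM EDTA. Phospho-peptide (also an N-SH2 activator) was added to 50 µM final and incubated 30 °C, 30 min. Freed phosphate was read by Malachite Green at OD620. Lineweaver-Burk used 0, 10, 20 μM; mean ± SD, three experiments.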

full length SHP1 = full length SHP1 (Homo sapiens, UniProt P29350); experiment: In vitro phosphatase activity assay, phospho-peptide substrate, Malachite Green; format: biochemical; conditions: data not shown
[1] = tested on: SHP2 (full length WT, E76K, PTP domain); experiment: Phosphatase assay with pNPP as the substrate; format: biochemical; conditions: 1 at 10 μM; any form of SHP2 protein
Procedure, shortened: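 SHP2 enzyme (0.1 μg; full-length WT, E76K or PTP domain) was incubated with test compound for 15 min at 37 °C in 25 mM Tris-HCl pH 7.4, 50 mM NaCl, 5 mM DTT, 2.5 mM EDTA. pNPP was added to 0.9 mg/ml final and incubated a further 15 min at 37 °C. Read-out was OD405. Three independent experiments.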

Ba/F3 cells [2] = experiment: IL-3 dependent cell proliferation; format: cell-based, murine; conditions: IL-3 1.0 ng/mL, 48 hours
Procedure, shortened: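 Cell numbers were read 48 hours after treatment with the One Solution Cell Proliferation Assay kit. Three experiments; mean ± SD of triplicates from one representative experiment.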

Ba/F3 cells [3] = experiment: IL-3-induced signaling, immunoblotting of p-Erk, p-Akt, p-Jak2, p-Stat5; format: cell-based, murine; conditions: 4 hours pretreatment, IL-3 2.0 ng/mL, dose-dependent
Procedure, shortened: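 Ba/F3 cells were starved overnight in serum- and cytokine-free RPMI1640, given test compound for 4 h, then stimulated with IL-3 2 ng/mL. Stimulation was 10 min for the dose series, or a time course at 20 µM. Cells were lysed in RIPA with NaF, Na3VO4 and protease inhibitors. 50 μg protein per lane went through SDS-PAGE and phospho-antibody immunoblotting with ECL. Blots were reprobed for total proteins. Three independent experiments.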

H661 cells = experiment: Cell cycle analysis, propidium iodide staining and FACS; format: cell-based, human; conditions: 10 and 20 μM, 24 hours
Procedure, shortened: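 H661 cells (PTPN11 N58S/+) were treated with test compound at 0, 10 or 20 μM, stained with propidium iodide and analysed by FACS. Profiles are representative of three independent experiments.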

His-tagged SHP2 = biological target: T2, His-tagged SHP2 (Homo sapiens, UniProt Q06124); experiment: Thermal shift assay; format: binding; conditions: 5, 10, 60 µM
T2 sequence (Q06124 1-593): T1 sequence (Q06124 1-593)
Procedure, shortened: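 His-tagged SHP2 (1 µg) in 50 mM Tris-HCl pH 8.0, 500 mM NaCl, 50 mM imidazole was mixed with 5x Sypro Orange stock, 20 µl reaction. Test compound in DMSO was added to 5, 10 or 60 µM final; 1% DMSO served as control. Samples were heated 22–95 °C in 1 °C steps every 50 sec, and Tm was taken from melting curves. Mean ± SD of three independent experiments.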

[4] = tested on: myeloid progenitors from PTPN11 E76K/+ mice; experiment: Colony-forming unit assay, mouse bone marrow cells; format: cell-based; conditions: GM-CSF 1.0 ng/mL, 7 days, vs WT control cells
Procedure, shortened: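 Bone marrow from Ptpn11E76K/+/Mx1-Cre+ and Ptpn11+/+/Mx1-Cre+ mice was plated at 2×10^4 cells/mL in 0.9% methylcellulose IMDM (30% FBS, glutamine, β-mercaptoethanol, GM-CSF 1.0 ng/mL) with graded test compound or DMSO. Cultures ran 7 days at 37 °C in 5% CO2. Myeloid colonies (CFU-GM, CFU-M) were counted and normalized to WT DMSO colonies. Mean ± SD of three independent experiments.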

H596 cells (WT PTPN11) = experiment: Lung cancer cell proliferation; format: cell-based, human; conditions: 48 hours, dose-dependent
Procedure, shortened: (§1)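 Human lung cancer H661 (PTPN11 N58S/+) and H596 (WT PTPN11) cells were exposed to graded test compound for 48 hours, with DMSO controls. Cell number was measured by One Solution Cell Proliferation Assay kit. Three experiments; mean ± SD of triplicates from one representative experiment.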

[5] = tested on: myeloid blasts from JMML patients with the PTPN11 E76K/+ mutation; experiment: Colony-forming unit assay, JMML patient cells; format: cell-based, human; conditions: GM-CSF 1.0 ng/mL, 14 days
[6] = biological target: T3, full length WT SHP2 GST-fusion protein (Homo sapiens, UniProt Q06124); experiment: Fluorescence titration; format: binding; conditions: SHP2 3.0 µM, dose-dependent
T3 sequence (Q06124 1-593): T1 sequence (Q06124 1-593)
Procedure, shortened: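 GST-fusion full-length WT SHP2 was held at 3.0 μM in 20 mM Tris-HCl, pH 7.5, and titrated with rising test compound. Excitation was 295 nm and emission was read 360–500 nm. Inhibitor-alone fluorescence was subtracted. Relative intensity was plotted against log molar concentration. Three independent experiments; mean ± SD of triplicates from one representative run.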

[7] = tested on: mouse embryonic fibroblasts (WT, PTPN11 knockout, PTPN11 E76K/+); experiment: MEF proliferation; format: cell-based; conditions: 6 μM
Procedure, shortened: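 Ptpn11 fl/fl and +/+ MEFs were infected with adeno-Cre, then treated with test compound at 6 μM or DMSO. Growth was measured at 24, 48 and 72 h with the One Solution Cell Proliferation kit, and SHP2 loss was confirmed by immunoblot. Ptpn11 E76K/+ and +/+ MEFs at 6 μM were counted with the same kit. Three experiments; mean ± SD of triplicates from one representative.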

H661 cells (PTPN11 N58S) = experiment: Lung cancer cell proliferation; format: cell-based, human; conditions: 48 hours, dose-dependent; more sensitive than H596
Procedure, shortened: as §1

cells = experiment: Acute toxicity in cells; format: cell-based

Chain of full length SHP1 (P29350 whole entry, the tested form may be a part): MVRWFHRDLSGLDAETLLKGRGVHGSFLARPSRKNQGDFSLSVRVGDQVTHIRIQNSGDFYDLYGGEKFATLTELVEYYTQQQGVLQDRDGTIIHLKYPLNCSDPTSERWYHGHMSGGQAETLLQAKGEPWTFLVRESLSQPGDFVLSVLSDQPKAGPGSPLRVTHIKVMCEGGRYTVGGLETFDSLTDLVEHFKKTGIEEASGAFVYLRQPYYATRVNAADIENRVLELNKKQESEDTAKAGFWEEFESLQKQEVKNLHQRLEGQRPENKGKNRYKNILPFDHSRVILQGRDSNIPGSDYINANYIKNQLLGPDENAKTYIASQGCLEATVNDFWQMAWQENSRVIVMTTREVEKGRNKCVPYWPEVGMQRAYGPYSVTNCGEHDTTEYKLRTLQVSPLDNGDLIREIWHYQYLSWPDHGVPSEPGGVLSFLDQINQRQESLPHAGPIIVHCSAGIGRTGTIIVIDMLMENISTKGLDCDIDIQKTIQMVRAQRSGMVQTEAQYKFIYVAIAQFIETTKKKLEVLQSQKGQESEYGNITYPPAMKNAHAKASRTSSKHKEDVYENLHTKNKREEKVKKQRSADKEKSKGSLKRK

CCOc1cc(O)c(C(=O)/C=C/c2ccc(Cl)cc2Cl)cc1CN(CC)CC [LY3]
inhibition of SHP2 phosphatase activity (qualitative) (full length SHP2): good effects on SHP2
inhibition of SHP1 relative to SHP2 (qualitative) (full length SHP1): inhibited the SHP1 phosphatase to a similar extent

CCOc1cc(O)c(C(=O)/C=C/c2ccc(Cl)cc2Cl)cc1CN1CCC=C(n2c(=O)[nH]c3ccccc32)C1 [compound 1, (E)-1-(1-(5-(3-(2,4-dichlorophenyl)acryloyl)-2-ethoxy-4-hydroxybenzyl)-1,2,5,6-tetrahydropyridin-3-yl)-1H-benzo[d]imidazol-2(3H)-one]
effect on capability of SHP2 to dephosphorylate pNPP [1]: did not affect
type of inhibition (Lineweaver-Burk plot) (full length SHP2; 0, 10, 20 μM, Vmax decreased, Km increased): mixed type inhibitor
inhibitory function in presence of Triton X-100 (full length SHP2; 0.001% Triton X-100 in assay buffer): not decreased
inhibition of SHP2 in presence of Triton X-100 (full length SHP2; 0.01% Triton X-100): diminished
inhibition of SHP2 phosphatase activity (qualitative) (full length SHP2): most active compound among the remaining compounds
1/SHP2 binding after extensive washing of enzyme-inhibitor complex (full length SHP2; washing): stable
cell growth (Ba/F3 cells [2]): significantly suppressed cell growth
IL-3-induced activation (phosphorylation) of Erk, Akt, Jak2, Stat5 (Ba/F3 cells [3]): inhibited
cell cycle change (H661 cells): pronounced G2/M arrest
shift in melting temperature (Tm) (His-tagged SHP2): dose-dependent right shifts
inhibition of colony-forming capability of SHP2 E76K-expressing progenitors [4]: much more sensitive than control cells
proliferation of H596 cells (H596 cells (WT PTPN11)): inhibited proliferation
colony formation of JMML myeloid blasts [5]: exquisitely sensitive
quenching of SHP2 fluorescence [6]: strong quenching
cell growth of PTPN11 E76K/+ MEFs [7]: significantly decreased cell growth
proliferation of WT MEFs ([7]; 24, 48, 72 hours): markedly decreased
proliferation of PTPN11-depleted MEFs ([7]; PTPN11 knockout): did not show a significant effect
proliferation of H661 cells (H661 cells (PTPN11 N58S)): inhibited proliferation

CCOc1cc(O)c(C(=O)/C=C/c2ccc(Cl)cc2Cl)cc1CN1C[C@@H](O)C[C@@H]1C(C)=O [LY7]
toxicity in cells (cells): acute toxicity in cells

CCOc1cc(O)c(C(=O)/C=C/c2ccc(Cl)cc2Cl)cc1CN1CCNCC1C (stereo not drawn) [LY5]
inhibition of SHP2 phosphatase activity (qualitative) (full length SHP2): good effects on SHP2
inhibition of SHP1 relative to SHP2 (qualitative) (full length SHP1): inhibited the SHP1 phosphatase to a similar extent

CCOc1cc(O)c(C(=O)/C=C/c2ccc(Cl)cc2Cl)cc1CN1CCCCC1 [LY1]
toxicity in cells (cells): acute toxicity in cells
